Among the data in PubChem BioAssay are outcome values, retold here.

Structures are written as SMILES. Calls of active or inactive are those of the source.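 Rule for the calls: active = mean duplicate activation above the buffer control mean plus 5 SD of those controls; inactive = the rest.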

Sequence of Potassium voltage-gated channel subfamily E member 1 (Homo sapiens) + Potassium voltage-gated channel subfamily KQT member 1 (Homo sapiens) (P51787 whole entry, looked up): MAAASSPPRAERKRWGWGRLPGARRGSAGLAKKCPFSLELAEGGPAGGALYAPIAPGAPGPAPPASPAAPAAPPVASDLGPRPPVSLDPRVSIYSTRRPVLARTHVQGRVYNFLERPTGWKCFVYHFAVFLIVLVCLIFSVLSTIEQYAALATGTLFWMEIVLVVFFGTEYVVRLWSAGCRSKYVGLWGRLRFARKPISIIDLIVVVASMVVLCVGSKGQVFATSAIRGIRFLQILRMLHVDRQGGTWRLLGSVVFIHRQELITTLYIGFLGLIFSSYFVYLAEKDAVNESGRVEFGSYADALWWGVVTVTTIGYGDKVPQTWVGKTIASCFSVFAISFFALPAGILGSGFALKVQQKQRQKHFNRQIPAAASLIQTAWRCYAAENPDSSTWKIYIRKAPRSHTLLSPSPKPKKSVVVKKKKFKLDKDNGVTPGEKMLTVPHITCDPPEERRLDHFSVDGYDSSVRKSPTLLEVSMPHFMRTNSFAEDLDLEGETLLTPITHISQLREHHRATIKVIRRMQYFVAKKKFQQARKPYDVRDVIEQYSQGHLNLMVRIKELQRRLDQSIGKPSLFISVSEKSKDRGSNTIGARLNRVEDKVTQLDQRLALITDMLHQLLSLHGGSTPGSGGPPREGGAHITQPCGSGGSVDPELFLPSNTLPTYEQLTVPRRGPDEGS

This test addresses Potassium voltage-gated channel subfamily E member 1 (Homo sapiens) + Potassium voltage-gated channel subfamily KQT member 1 (Homo sapiens) (UniProt P15382+P51787). Description: KCNQ1/KCNE1 complex potentiators, confirmation, selectivity assay for KCNQ1 potentiator project, thallium flux, CHO-K1 KCNQ1/E1 cells (AID 493186). The following applies: FluxOR thallium flux, at 10 µM. In outline:
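Test system: CHO-K1 cells with KCNQ1/E1. Times: 90-min dye loading then 20-min compound exposure, both at room temperature. Measured by: kinetic FluxOR thallium-flux fluorescence, 10 s baseline plus 110 s after stimulus. Repeats: duplicate wells per compound.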
In the case of `COc1cccc(-c2nc(=S)c3c(o2)CCCC3)c1`, the result was inactive.

`CCOC(=O)c1c(C)[nH]sc1=S`: the result was inactive. Consider `CC(Sc1nncs1)C(=O)NC1CCCCC1C` (stereo not given), for which the outcome was inactive.

For the compound `Cc1ccc(NC(=S)NC(=O)c2ccc(-c3ccccc3)cc2)c(C)c1`, the outcome was inactive. On to `O=C(Nc1nnc(-c2ccccc2)o1)c1cc(Cl)sc1Cl`, for which the outcome was inactive. With `CC(=O)c1cccc(OCc2cc(C(=O)N(C)C(C)c3ccccn3)no2)c1` (stereo not given), the outcome was inactive. In the case of `NC(=O)c1ccsc1NC(=O)COC(=O)Cc1ccsc1` it was “inactive”; in that of `Cc1cc(-c2cccnc2)c(C#N)c(SCC#N)n1`, “inactive”; in that of `CC(c1ccccc1)c1nnc(N)s1` (stereo not given), “inactive”. On to `CCOc1ccc(OCCCN(C)C)cc1`, for which the result was inactive. For the compound `CCOc1cc(CN2CCOCC2)cc(C(C)=O)c1`, the outcome was inactive. In the case of `O=C(CSc1nnc(-c2ccco2)o1)Nc1cccc([N+](=O)[O-])c1`, the outcome was inactive. As for `CC1(C)CC(Nc2ccc(Nc3ccccc3)cc2)CC(C)(C)N1`, the entry is “inactive”; as for `O=C(c1ccc(-c2ccccc2)cc1)C1CCCN(C(=O)Cn2cncn2)C1` (stereo not given), “inactive”; as for `O=C(NC(=S)Nc1ccccc1N1CCCC1)c1ccc(-c2cccc([N+](=O)[O-])c2)o1`, “inactive”.

In the case of `CC1(c2ccc(OC(F)F)cc2)NC(=O)N(CC(=O)Nc2ccc3c(c2)OCO3)C1=O` (stereo not given), the outcome was inactive.

As for `Cn1c(SCC(=O)NC2CC2)nnc1-c1cccs1`, the result was inactive. Consider `C/C(=N\Nc1cccc2cccnc12)c1ccc[nH]1`, for which the outcome was inactive. In the case of `CC1Oc2ccccc2N(CC(=O)N2CCCCCC2)C1=O` (stereo not given) it was “inactive”.

For the compound `CCCOc1ccc(C(=O)NNC(=S)NC(=O)c2cc(-c3ccc(Cl)cc3)nc3ccccc23)cc1`, the outcome was inactive.

Regarding `S=c1[nH]nc(-c2ccco2)n1/N=C/c1ccc(Br)s1`, the result was inactive. For `CCCN(CCC)Cc1c(C(=O)N/N=C/C(C)=C\c2ccco2)nnn1-c1nonc1N`, the outcome was inactive. On to `CCCCCCCCN1[C@@H](CC(C)=O)c2cc(C(F)(F)F)ccc2S1(=O)=O`, for which the result was inactive. On to `S=c1nc[nH]c2c1[nH]c1ccc(Cl)cc12`, for which the result was inactive. As for `CCn1c(CN2CCN(c3ccc(OC)cc3)CC2)nc2cc(S(=O)(=O)N(C)C)ccc21`, the outcome was inactive. Regarding `O=C(NC(=S)Nc1cccc(Cl)c1N1CCCCC1)c1cccs1`, the result was inactive. Take `CC(NC(=O)c1ccccc1Cl)C1CC2CCC1C2` (stereo not given): the outcome was inactive. For `CCN(c1ccccc1)S(=O)(=O)c1ccc(NC(=S)NC(=O)c2ccc(Br)o2)cc1`, the outcome was inactive. As to `CCC(C)NCC(=O)Nc1sc2c(c1C(N)=O)CCC2` (stereo not given), the outcome was inactive. In the case of `Cn1cccc1C(=O)NNC(=O)COc1ccccc1F` it was “inactive”; in that of `CCCOc1ccc(C(=O)NNC(=S)NC(=O)CC)cc1`, “inactive”; in that of `CN(C)CCNc1nc2sc3c(c2c(=O)n1CCc1ccccc1)CCCCC3`, “inactive”. For the compound `COc1ccc(CCNC(=O)CCOc2cc(C)ccc2C)cc1OC`, the result was inactive. With `Cc1cc(/C=N/NC(=O)C(O)(c2ccccc2)c2ccccc2)c(C)n1-c1ccccc1`, the result was inactive. Regarding `O=C(NCC(c1cccs1)N1CCOCC1)C1CCN(S(=O)(=O)c2cccc(C(F)(F)F)c2)CC1` (stereo not given), the outcome was inactive. As to `CCN1CCN(c2ccc(S(=O)(=O)N3CCCC3)cn2)CC1`, the result was inactive. `COc1ccccc1C(=O)NNC(=O)C(=O)NC(C)C`: the result was inactive.

As to `Cc1ccc(-c2nnc(SCC(=O)N/N=C/c3ccccc3C(=O)O)n2-c2ccc(Cl)cc2)cc1`, the outcome was inactive. As to `Cc1ccc(S(=O)(=O)/N=C(\N)Nc2nc(C)c3ccccc3n2)cc1`, the outcome was inactive.

Regarding `CCCCS(=O)(=O)/C=C\C=C/S(=O)(=O)CCCC`, the result was inactive.
